In ChEMBL document CHEMBL3098013, “Novel pyrazole integrated 1,3,4-oxadiazoles: synthesis, characterization and antimicrobial evaluation” (2014):
In brackets after ≈: the same amount, converted by molar mass.

Experiments:
Format in all cases: functional
Escherichia coli [1] = experiment: Antimicrobial activity against Escherichia coli MTCC 724 at 50 ug/ml after 24 hrs by disc diffusion method; details: MTCC 724, 24 h, read-out: DIZ
In short: (§1)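 Agar diffusion read-out is the diameter of the inhibition zone in mm. Each test was run in six replicates and reported as mean ± standard deviation, taken from at least three determinations.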

Staphylococcus aureus [2] = experiment: Antimicrobial activity against Staphylococcus aureus MTCC 96 at 100 ug/ml after 24 hrs by disc diffusion method; details: MTCC 96, 24 h, read-out: DIZ; in short: as §1
Aspergillus niger [3] = experiment: Antimicrobial activity against Aspergillus niger MTCC 281 at 50 ug/ml after 48 hrs by disc diffusion method; details: MTCC 281, 48 h, read-out: DIZ; in short: as §1
Bacillus cereus [4] = experiment: Antimicrobial activity against Bacillus cereus MTCC 8372 at 50 ug/ml after 24 hrs by disc diffusion method; details: MTCC 8372, 24 h, read-out: DIZ; in short: as §1
Staphylococcus aureus [5] = experiment: Antimicrobial activity against Staphylococcus aureus MTCC 96 at 50 ug/ml after 24 hrs by disc diffusion method; details: MTCC 96, 24 h, read-out: DIZ; in short: as §1
Bacillus cereus [6] = experiment: Antimicrobial activity against Bacillus cereus MTCC 8372 after 24 hrs by microdilution method; details: MTCC 8372, 24 h
In short: (§2)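 The minimal inhibitory concentration was determined by dilution, alongside minimal bactericidal concentration for bacterial strains and minimal fungicidal concentration for fungal strains. Tests were run in six replicates, and the value is the mean of at least three determinations.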

Bacillus cereus [7] = experiment: Antimicrobial activity against Bacillus cereus MTCC 8372 at 100 ug/ml after 24 hrs by disc diffusion method; details: MTCC 8372, 24 h, read-out: DIZ; in short: as §1
Klebsiella pneumoniae [8] = experiment: Antimicrobial activity against Klebsiella pneumoniae MTCC 3384 at 100 ug/ml after 24 hrs by disc diffusion method; details: MTCC 3384, 24 h, read-out: DIZ; in short: as §1
Fusarium oxysporum [9] = experiment: Antimicrobial activity against Fusarium oxysporum MTCC 284 at 100 ug/ml after 48 hrs by disc diffusion method; details: MTCC 284, 48 h, read-out: DIZ; in short: as §1
Fusarium verticillioides [10] = experiment: Antimicrobial activity against Fusarium moniliforme MTCC 156 after 48 hrs by microdilution method; details: MTCC 156, 48 h; in short: as §2
Aspergillus flavus [11] = experiment: Antimicrobial activity against Aspergillus flavus MTCC 873 at 50 ug/ml after 48 hrs by disc diffusion method; details: MTCC 873, 48 h, read-out: DIZ; in short: as §1
Aspergillus niger [12] = experiment: Antimicrobial activity against Aspergillus niger MTCC 281 after 48 hrs by microdilution method; details: MTCC 281, 48 h; in short: as §2
Fusarium oxysporum [13] = experiment: Antimicrobial activity against Fusarium oxysporum MTCC 284 after 48 hrs by microdilution method; details: MTCC 284, 48 h; in short: as §2
Escherichia coli [14] = experiment: Antimicrobial activity against Escherichia coli MTCC 724 after 24 hrs by microdilution method; details: MTCC 724, 24 h; in short: as §2
Klebsiella pneumoniae [15] = experiment: Antimicrobial activity against Klebsiella pneumoniae MTCC 3384 after 24 hrs by microdilution method; details: MTCC 3384, 24 h; in short: as §2
Klebsiella pneumoniae [16] = experiment: Antimicrobial activity against Klebsiella pneumoniae MTCC 3384 at 50 ug/ml after 24 hrs by disc diffusion method; details: MTCC 3384, 24 h, read-out: DIZ; in short: as §1
Escherichia coli [17] = experiment: Antimicrobial activity against Escherichia coli MTCC 724 at 100 ug/ml after 24 hrs by disc diffusion method; details: MTCC 724, 24 h, read-out: DIZ; in short: as §1
Fusarium oxysporum [18] = experiment: Antimicrobial activity against Fusarium oxysporum MTCC 284 at 50 ug/ml after 48 hrs by disc diffusion method; details: MTCC 284, 48 h, read-out: DIZ; in short: as §1
Staphylococcus aureus [19] = experiment: Antimicrobial activity against Staphylococcus aureus MTCC 96 after 24 hrs by microdilution method; details: MTCC 96, 24 h; in short: as §2
Aspergillus flavus [20] = experiment: Antimicrobial activity against Aspergillus flavus MTCC 873 after 48 hrs by microdilution method; details: MTCC 873, 48 h; in short: as §2
Fusarium verticillioides [21] = experiment: Antimicrobial activity against Fusarium moniliforme MTCC 156 at 100 ug/ml after 48 hrs by disc diffusion method; details: MTCC 156, 48 h, read-out: DIZ; in short: as §1
Fusarium verticillioides [22] = experiment: Antimicrobial activity against Fusarium moniliforme MTCC 156 at 50 ug/ml after 48 hrs by disc diffusion method; details: MTCC 156, 48 h, read-out: DIZ; in short: as §1
Aspergillus niger [23] = experiment: Antimicrobial activity against Aspergillus niger MTCC 281 at 100 ug/ml after 48 hrs by disc diffusion method; details: MTCC 281, 48 h, read-out: DIZ; in short: as §1
Aspergillus flavus [24] = experiment: Antimicrobial activity against Aspergillus flavus MTCC 873 at 100 ug/ml after 48 hrs by disc diffusion method; details: MTCC 873, 48 h, read-out: DIZ; in short: as §1

Cc1c(-c2nnc(-c3ccc(Cl)cc3)o2)c(-c2ccc(Cl)cc2)nn1-c1ccccc1
zone of inhibition at 50 µg/mL (Escherichia coli [1]): 10 mm
zone of inhibition at 100 µg/mL (Staphylococcus aureus [2]): 12 mm
zone of inhibition at 50 µg/mL (Aspergillus niger [3]): 14 mm
zone of inhibition at 50 µg/mL (Bacillus cereus [4]): 6 mm
zone of inhibition at 50 µg/mL (Staphylococcus aureus [5]): 6 mm
MBC (Bacillus cereus [6]): 260 µg/mL (≈ 581 µM)
MIC (Bacillus cereus [6]): 40 µg/mL (≈ 89.4 µM)
zone of inhibition at 100 µg/mL (Bacillus cereus [7]): 10 mm
zone of inhibition at 100 µg/mL (Klebsiella pneumoniae [8]): 11 mm
zone of inhibition at 100 µg/mL (Fusarium oxysporum [9]): 28 mm
MFC (Fusarium verticillioides [10]): 215 µg/mL (≈ 481 µM)
MIC (Fusarium verticillioides [10]): 25 µg/mL (≈ 55.9 µM)
zone of inhibition at 50 µg/mL (Aspergillus flavus [11]): 14 mm
MFC (Aspergillus niger [12]): 220 µg/mL (≈ 492 µM)
MIC (Aspergillus niger [12]): 30 µg/mL (≈ 67.1 µM)
MFC (Fusarium oxysporum [13]): 215 µg/mL (≈ 481 µM)
MIC (Fusarium oxysporum [13]): 30 µg/mL (≈ 67.1 µM)
MBC (Escherichia coli [14]): 245 µg/mL (≈ 548 µM)
MIC (Escherichia coli [14]): 45 µg/mL (≈ 101 µM)
MBC (Klebsiella pneumoniae [15]): 250 µg/mL (≈ 559 µM)
MIC (Klebsiella pneumoniae [15]): 50 µg/mL (≈ 112 µM)
zone of inhibition at 50 µg/mL (Klebsiella pneumoniae [16]): 8 mm
zone of inhibition at 100 µg/mL (Escherichia coli [17]): 16 mm
zone of inhibition at 50 µg/mL (Fusarium oxysporum [18]): 15 mm
MBC (Staphylococcus aureus [19]): 250 µg/mL (≈ 559 µM)
MIC (Staphylococcus aureus [19]): 40 µg/mL (≈ 89.4 µM)
MFC (Aspergillus flavus [20]): 210 µg/mL (≈ 469 µM)
MIC (Aspergillus flavus [20]): 25 µg/mL (≈ 55.9 µM)
zone of inhibition at 100 µg/mL (Fusarium verticillioides [21]): 19 mm
zone of inhibition at 50 µg/mL (Fusarium verticillioides [22]): 10 mm
zone of inhibition at 100 µg/mL (Aspergillus niger [23]): 26 mm
zone of inhibition at 100 µg/mL (Aspergillus flavus [24]): 18 mm

COc1ccc(-c2nn(-c3ccccc3)c(C)c2-c2nnc(-c3ccccc3)o2)cc1OC
zone of inhibition at 50 µg/mL (Escherichia coli [1]): 14 mm
zone of inhibition at 100 µg/mL (Staphylococcus aureus [2]): 13 mm
zone of inhibition at 50 µg/mL (Aspergillus niger [3]): 3 mm
zone of inhibition at 50 µg/mL (Bacillus cereus [4]): 8 mm
zone of inhibition at 50 µg/mL (Staphylococcus aureus [5]): 6 mm
MBC (Bacillus cereus [6]): 230 µg/mL (≈ 525 µM)
MIC (Bacillus cereus [6]): 35 µg/mL (≈ 79.8 µM)
zone of inhibition at 100 µg/mL (Bacillus cereus [7]): 16 mm
zone of inhibition at 100 µg/mL (Klebsiella pneumoniae [8]): 9 mm
zone of inhibition at 100 µg/mL (Fusarium oxysporum [9]): 24 mm
MFC (Fusarium verticillioides [10]): 290 µg/mL (≈ 661 µM)
MIC (Fusarium verticillioides [10]): 55 µg/mL (≈ 125 µM)
zone of inhibition at 50 µg/mL (Aspergillus flavus [11]): 5 mm
MFC (Aspergillus niger [12]): 275 µg/mL (≈ 627 µM)
MIC (Aspergillus niger [12]): 40 µg/mL (≈ 91.2 µM)
MFC (Fusarium oxysporum [13]): 220 µg/mL (≈ 502 µM)
MIC (Fusarium oxysporum [13]): 25 µg/mL (≈ 57 µM)
MBC (Escherichia coli [14]): 220 µg/mL (≈ 502 µM)
MIC (Escherichia coli [14]): 35 µg/mL (≈ 79.8 µM)
MBC (Klebsiella pneumoniae [15]): 250 µg/mL (≈ 570 µM)
MIC (Klebsiella pneumoniae [15]): 35 µg/mL (≈ 79.8 µM)
zone of inhibition at 50 µg/mL (Klebsiella pneumoniae [16]): 6 mm
zone of inhibition at 100 µg/mL (Escherichia coli [17]): 20 mm
zone of inhibition at 50 µg/mL (Fusarium oxysporum [18]): 15 mm
MBC (Staphylococcus aureus [19]): 235 µg/mL (≈ 536 µM)
MIC (Staphylococcus aureus [19]): 40 µg/mL (≈ 91.2 µM)
MFC (Aspergillus flavus [20]): 275 µg/mL (≈ 627 µM)
MIC (Aspergillus flavus [20]): 45 µg/mL (≈ 103 µM)
zone of inhibition at 100 µg/mL (Fusarium verticillioides [21]): 8 mm
zone of inhibition at 50 µg/mL (Fusarium verticillioides [22]): 6 mm
zone of inhibition at 100 µg/mL (Aspergillus niger [23]): 11 mm
zone of inhibition at 100 µg/mL (Aspergillus flavus [24]): 8 mm
